How the values were obtained:
Ctenocephalides felis [1] = test: Insecticidal activity against ARC sensitive homozygous alanine A/A flea at 100 mM by contact assay; format: functional
Method in brief: (§1)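 Contact vial assay with cat fleas of the cyclodiene-resistant homozygous serine (CO) or sensitive homozygous alanine (ARC) strain. Compound in DMSO was dried onto a glass-fiber disk for 24–48 h, and a DMSO-only disk was the control. Twenty newly emerged fleas, sedated at 0–4 °C, were sealed in each vial and held in the dark. Dead fleas were counted after 24 h, and percentage mortality was calculated.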

[2] = biological target: GABA-A receptor; anion channel; test: Binding affinity to mouse brain GABA receptor
Method in brief: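 Displacement of [3H]EBOB (5.2 nM, 38 Ci/mmol) from neuronal membranes (0.5–1.0 mg/mL), housefly or mouse brain, in ice-cold 10 mM phosphate, 300 mM NaCl, pH 7.5. Compound added from DMSO. Membrane-free wells served as controls. Incubated 45 min at 24 °C, then filtered on polyethylenimine-soaked glass fiber and bound radioactivity counted. IC50 (50% of maximal inhibition) taken from 24–48 concentrations.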

Musca domestica [3] = test: Insecticidal activity against housefly by contact assay; format: functional; parameters: concentration or dose not given beside the values
Method in brief: (§2)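 Newly emerged houseflies were CO2-sedated and fed 10% sucrose for 2–4 h. Compound in DMSO with isopropanol was rolled to coat glass tubes and air-dried for 24–48 h, with a DMSO-only control. Twenty flies, sedated by refrigeration at 0–4 °C, were placed in each tube. Healthy, moribund and dead flies were counted after 24 h.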

[4] = Selectivity for housefly GABA receptor over mouse GABA receptor
GABA receptor subunit = biological target: T1, GABA receptor subunit (Musca domestica, UniProt Q75NA5); test: Displacement of [3H]EBOB from housefly neuronal membrane GABA receptor
T1 sequence (Q75NA5 whole entry): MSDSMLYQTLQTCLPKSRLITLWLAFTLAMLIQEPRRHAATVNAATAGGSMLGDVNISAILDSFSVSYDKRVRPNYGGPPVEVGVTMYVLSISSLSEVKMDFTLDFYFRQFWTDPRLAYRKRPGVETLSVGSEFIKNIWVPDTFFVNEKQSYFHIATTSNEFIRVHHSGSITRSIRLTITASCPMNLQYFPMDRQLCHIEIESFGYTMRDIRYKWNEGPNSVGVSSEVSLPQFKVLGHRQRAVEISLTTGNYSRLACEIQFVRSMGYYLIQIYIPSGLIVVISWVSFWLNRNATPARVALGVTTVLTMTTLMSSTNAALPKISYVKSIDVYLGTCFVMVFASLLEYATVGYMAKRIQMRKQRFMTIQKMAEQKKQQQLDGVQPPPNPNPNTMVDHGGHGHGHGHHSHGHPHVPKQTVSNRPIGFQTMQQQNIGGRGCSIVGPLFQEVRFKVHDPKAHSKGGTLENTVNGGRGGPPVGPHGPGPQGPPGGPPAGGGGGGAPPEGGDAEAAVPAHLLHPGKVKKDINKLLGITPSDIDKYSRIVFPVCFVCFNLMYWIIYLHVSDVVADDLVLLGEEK
Method in brief: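 Housefly neuronal membranes (0.5–1.0 mg/mL in added buffer) with 5.2 nM [3H]EBOB in ice-cold 10 mM phosphate, 300 mM NaCl, pH 7.5; DMSO compound solutions. Incubated 45 min at 24 °C, then filtered on polyethylenimine-soaked glass fiber; bound radioactivity counted. Membrane-free wells served as controls. Actives were retested at 24–48 final concentrations, and IC50 was taken at 50% of maximal inhibition.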

Ctenocephalides felis [5] = test: Insecticidal activity against cyclodiene resistant allele-homozygous serine S/S flea at 100 mM by contact assay; format: functional; method in brief: as §1
Ctenocephalides felis [6] = test: Insecticidal activity against cyclodiene resistant allele-homozygous serine S/S flea by contact assay; format: functional; method in brief: as §1
Musca domestica [7] = test: Insecticidal activity against housefly at 100 mM by contact assay; format: functional; details: for LC50: Musca domestica, read-out: LD50 (the source's name); method in brief: as §2
[8] = (§3) Half life in mouse liver microsome; format: ADME; details: liver microsomes
Mus musculus [9] = species on record: Mus musculus; test: Clearance in mouse; format: ADME, organism-based; details: in vitro
Canis familiaris [10] = species on record: Canis familiaris; test: Clearance in dog; format: ADME, organism-based, Canis lupus familiaris; details: in vitro
Canis familiaris [11] = species on record: Canis familiaris; test: (§4) Half life in dog liver microsome; format: ADME, Canis lupus familiaris; details: microsomes
Ctenocephalides felis [12] = test: Insecticidal activity against heterozygous S/A flea by contact assay; format: functional
Mus musculus [13] = species on record: Mus musculus; test: as §3; format: ADME; details: microsomes
[14] = as §4; format: ADME, Canis lupus familiaris; details: liver microsomes
[15] = read-out: LD50 (the source's name)

SMILES	Activity (Ctenocephalides felis [1])	IC50 [2]	Activity (Musca domestica [3])	selectivity ratio [4]	IC50 (GABA receptor subunit)	Activity (Ctenocephalides felis [5])	LC50 (Ctenocephalides felis [6]; [15])	also measured
FC(F)(F)c1cc(Cl)c(-n2cc3c(n2)C(F)(F)CC3(F)F)c(Cl)c1	100%	0.3 µM	93.9%	4	0.074 µM	60.7%	–	–
CC1(F)CC(F)(F)c2nn(-c3c(Cl)cc(C(F)(F)F)cc3Cl)cc21 (stereo unspecified)	100%	> 10 µM	16.7%	–	–	3%	–	–
COC1CC(F)(F)c2nn(-c3c(Cl)cc(C(F)(F)F)cc3Cl)cc21 (stereo unspecified)	100%	3.7 µM	22%	–	–	3%	–	–
O=C1c2cn(-c3c(Cl)cc(C(F)(F)F)cc3Cl)nc2CC1(F)F	40%	–	6%	–	–	1%	–	–
FC1CCc2cn(-c3c(Cl)cc(C(F)(F)F)cc3Cl)nc21 (stereo unspecified)	95%	2.9 µM	85%	10	0.29 µM	–	11000 µM	–
FC(F)(F)c1cc(Cl)c(-n2cc3c(n2)CCC3(F)F)c(Cl)c1	100%	1 µM	–	< 10	> 0.1 µM	–	1000 µM	LC50 (Musca domestica [7]): 88000 µM
COC1(C)c2cn(-c3c(Cl)cc(C(F)(F)F)cc3Cl)nc2CC1F (stereo unspecified)	100%	12 µM	–	120	0.1 µM	–	1800 µM	half-life [8]: 2.42 h; CL (Mus musculus [9]): 34.1 pmol/min/mg; CL (Canis familiaris [10]): Stable; T1/2 (Canis familiaris [11]): Stable
FC1c2nn(-c3c(Cl)cc(C(F)(F)F)cc3Cl)cc2C(F)(F)C1F (stereo unspecified)	100%	0.175 µM	–	–	–	–	< 500 µM	LC50 (Musca domestica [7]): 400 µM
FC1Cc2nn(-c3c(Cl)cc(C(F)(F)F)cc3Cl)cc2C1(F)F (stereo unspecified)	100%	1 µM	100%	> 10	< 0.1 µM	–	1000 µM	half-life [8]: 1.08 h; CL (Mus musculus [9]): 109.2 pmol/min/mg; CL (Canis familiaris [10]): Stable; T1/2 (Canis familiaris [11]): Stable
CC1CCc2nn(-c3c(Cl)cc(C(F)(F)F)cc3Cl)cc21 (stereo unspecified)	100%	3.8 µM	–	126	0.03 µM	–	–	Activity (Musca domestica [7]): 10%; LC50 (Ctenocephalides felis [12]): 3000 µM; LC50 (Ctenocephalides felis [6]; read-out: LC50): 10000 µM
CC1(O)c2cn(-c3c(Cl)cc(C(F)(F)F)cc3Cl)nc2C(F)C1F (stereo unspecified)	100%	> 10 µM	100%	> 28	–	–	5000 µM	–
CC1(O)c2cn(-c3c(Cl)cc(C(F)(F)F)cc3Cl)nc2CC1(F)F (stereo unspecified)	100%	2.3 µM	72%	23	–	–	10000 µM	T1/2 (Mus musculus [13]): Stable; CL (Mus musculus [9]): Stable; CL (Canis familiaris [10]): 296.9 pmol/min/mg; half-life [14]: 8.45 h
FC1(F)Cc2cn(-c3c(Cl)cc(C(F)(F)F)cc3Cl)nc2C1	100%	0.175 µM	87.9%	1	0.2 µM	–	2000 µM	–
O=C1CC(F)(F)c2nn(-c3c(Cl)cc(C(F)(F)F)cc3Cl)cc21	40%	–	6%	–	–	1%	–	–
FC1Cc2cn(-c3c(Cl)cc(C(F)(F)F)cc3Cl)nc2C1F (stereo unspecified)	100%	1 µM	–	5	0.2 µM	–	–	LC50 (Musca domestica [7]): 79000 µM; half-life [8]: 0.373 h; CL (Mus musculus [9]): 255.1 pmol/min/mg; CL (Canis familiaris [10]): Stable; T1/2 (Canis familiaris [11]): Stable
O=C1c2cn(-c3c(Cl)cc(C(F)(F)F)cc3Cl)nc2CC1F (stereo unspecified)	95.4%	3.2 µM	57.5%	10	0.32 µM	10.8%	–	–
FC(F)(F)c1cc(Cl)c(-n2cc3c(n2)CC(F)(F)C3(F)F)c(Cl)c1	100%	0.05 µM	–	> 0.5	< 0.1 µM	–	< 500 µM	–
FC(F)(F)c1cc(Cl)c(-n2cc3c(n2)C(F)(F)CC3)c(Cl)c1	100%	2.8 µM	–	–	–	–	15000 µM	–
FC1CCc2nn(-c3c(Cl)cc(C(F)(F)F)cc3Cl)cc21 (stereo unspecified)	–	> 10 µM	7%	> 5	1.7 µM	36%	–	–
O=C1CCc2nn(-c3c(Cl)cc(C(F)(F)F)cc3Cl)cc21	16.5%	20 µM	–	42	0.47 µM	–	–	LC50 (Musca domestica [7]): 81000 µM
FC(F)(F)c1cc(Cl)c(-n2cc3c(n2)CCC3)c(Cl)c1	100%	1.6 µM	–	19	–	–	–	Activity (Musca domestica [7]): 30%; LC50 (Ctenocephalides felis [12]): 7000 µM; LC50 (Ctenocephalides felis [6]; read-out: LC50): 8000 µM

— ChEMBL document CHEMBL1139031, “Synthesis and insecticidal activity of fluorinated 2-(2,6-dichloro-4-trifluoromethylphenyl)-2,4,5,6-tetrahydrocyclopentapyrazoles” (Bioorg Med Chem Lett, 2006)
